# Measurements as given in ChEMBL document CHEMBL4177644, “Design, synthesis and biological activity of 3-pyrazine-2-yl-oxazolidin-2-ones as novel, potent and selective inhibitors of mutant isocitrate dehydrogenase 1” (Bioorg Med Chem, 2017).
# Tests used:
# HEK-293T [1] = assay: Cytotoxicity against HEK293T cells harboring WT-IDH1 at 10 uM after 72 hrs by CellTiter-Glo assay; type: cell-based; details: human
# Outline: (§1)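 HEK-293T cells stably carrying IDH1 wild-type (pMXs-IDH1wt-IRES-BsdR, blasticidin-selected), 10 000 cells per well in DMEM with 10% FCS, 37 °C, 5% CO2. Compound added at the stated concentration for 72 h. Viability read by CellTiter-Glo luminescence.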
# [2] = test system: Isocitrate dehydrogenase [NADP] cytoplasmic (Homo sapiens), O75874 [R132H]; assay: Inhibition of IDH1 R132H mutant (unknown origin) expressed in HEK293T cells assessed as reduction in D-2-HG levels at 10 uM after 72 hrs relative to control; values are per cent of control
# [3] = test system: Isocitrate dehydrogenase [NADP] cytoplasmic (Homo sapiens), O75874 [R132H]; assay: Inhibition of IDH1 R132H mutant (unknown origin) expressed in HEK293T cells assessed as reduction in D-2-HG levels at 50 uM after 72 hrs relative to control; values are per cent of control
# [4] = test system: Isocitrate dehydrogenase [NADP] cytoplasmic (Homo sapiens), O75874 [R132C]; assay: Inhibition of IDH1 R132C mutant (unknown origin) expressed in HEK293T cells assessed as reduction in D-2-HG levels at 50 uM after 72 hrs relative to control; values are per cent of control
# [5] = test system: Isocitrate dehydrogenase [NADP] cytoplasmic (Homo sapiens), O75874 [R132C]; assay: Inhibition of IDH1 R132C mutant (unknown origin) expressed in HEK293T cells assessed as reduction in D-2-HG levels at 10 uM after 72 hrs relative to control; values are per cent of control
# HEK-293T [6] = assay: Cytotoxicity against HEK293T cells harboring WT-IDH1 at 50 uM after 72 hrs by CellTiter-Glo assay; type: cell-based; details: human; outline: as §1
# [7] = Permeability of compound at 25 ug/ml after 18 hrs by PAMPA-BBB assay; type: ADME; details: read-out: Peff
# Outline: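 PAMPA-BBB with porcine polar brain lipid (20 mg/mL, 4 µL per filter). DMSO stock 5 mg/ml diluted in PBS to 25 ug/ml final, 300 uL in donor, 150 µL PBS in acceptor. Sandwich left 18 h at room temperature. Acceptor and reference concentrations read by UV plate reader, Pe calculated by formula. Mean ± SD of three independent experiments.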
# [8] = Cytotoxicity against HEK293T cells harboring WT-IDH1 assessed as cell survival at 10 uM after 72 hrs by CellTiter-Glo assay relative to control; type: cell-based, HEK-293T; details: human, read-out: Survival
# Outline: (§2)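 HEK293 cells stably expressing wild-type IDH1 (cDNA in pMXs-GW-IRES-BsdR, transfected with FuGene HD, selected with blasticidin S), grown in DMEM with 10% fetal calf serum and 1% penicillin/streptomycin at 37 °C, 5% CO2. Seeded at 10 000 cells/well in 96-well plates, treated with compound for 72 h; viability read by CellTiter-Glo luminescence.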
# [9] = Cytotoxicity against HEK293T cells harboring WT-IDH1 assessed as cell survival at 50 uM after 72 hrs by CellTiter-Glo assay relative to control; type: cell-based, HEK-293T; details: human, read-out: Survival; outline: as §2
# Sequence of Isocitrate dehydrogenase [NADP] cytoplasmic (Homo sapiens), O75874 [R132C] (O75874 whole entry R132C): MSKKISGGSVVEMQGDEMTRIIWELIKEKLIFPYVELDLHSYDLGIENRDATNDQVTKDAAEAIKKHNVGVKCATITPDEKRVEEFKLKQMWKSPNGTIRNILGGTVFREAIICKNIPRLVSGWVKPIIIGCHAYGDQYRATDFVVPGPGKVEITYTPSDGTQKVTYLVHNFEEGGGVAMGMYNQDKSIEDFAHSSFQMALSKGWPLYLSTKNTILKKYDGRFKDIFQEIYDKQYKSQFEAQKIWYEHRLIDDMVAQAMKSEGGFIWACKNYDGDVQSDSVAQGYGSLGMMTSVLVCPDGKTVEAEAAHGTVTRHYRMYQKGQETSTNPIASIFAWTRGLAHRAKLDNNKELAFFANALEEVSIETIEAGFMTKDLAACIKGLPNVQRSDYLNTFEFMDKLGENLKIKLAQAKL
# Sequence of Isocitrate dehydrogenase [NADP] cytoplasmic (Homo sapiens), O75874 [R132H] (O75874 whole entry R132H): as the sequence (O75874 whole entry R132C) above, with C132H counted along it
residual activity [2] [%],residual activity [3] [%],residual activity [4] [%],residual activity [5] [%],SMILES,Activity (HEK-293T [1]),Activity (HEK-293T [6]),"Papp at 18 h, 25 ug/ml [7] [×10⁻⁶ cm/s]","viability at 72 h, 10 µM [8] [%]","viability at 72 h, 50 µM [9] [%]"
47.7,31.9,51.7,51.3,COc1ccc(-c2ccc([C@H](C)Nc3cncc(N4C(=O)OC[C@@H]4C(C)C)n3)cc2)cc1,Non-Toxic,,,,
47.9,21.5,30.2,54.1,Cc1noc(C)c1-c1ccc([C@H](C)Nc2cncc(N3C(=O)OC[C@@H]3C(C)C)n2)cc1,Non-Toxic,Toxic,,,
78.4,28,44.1,89.9,CC(C)[C@H]1COC(=O)N1c1cncc(N[C@@H](C)c2ccc(-c3ccccc3F)cc2)n1,Non-Toxic,,,,
85.4,39.5,73.9,71.3,CC(C)[C@H]1COC(=O)N1c1cncc(N[C@@H](C)c2ccc(-c3ccc4ccccc4c3)cc2)n1,Non-Toxic,,,,
97.2,34.7,50.6,116,CC(C)[C@H]1COC(=O)N1c1cncc(N[C@@H](C)c2ccc(-c3cccc(F)c3)cc2)n1,Non-Toxic,,,,
39.2,28.3,29.1,44.6,Cc1ccccc1-c1ccc([C@H](C)Nc2cncc(N3C(=O)OC[C@@H]3C(C)C)n2)cc1,Non-Toxic,,,,
50,38.8,108,50.4,CC(C)[C@H]1COC(=O)N1c1cncc(N[C@@H](C)c2ccc(-c3ccccc3)cc2)n1,Non-Toxic,,,,
34.3,33,51.3,39,CC(C)[C@H]1COC(=O)N1c1cncc(N[C@@H](C)c2ccc(-c3ccc(F)cc3)cc2)n1,Non-Toxic,Toxic,,,
49.7,28.5,29.7,51.1,Cc1cccc(-c2ccc([C@H](C)Nc3cncc(N4C(=O)OC[C@@H]4C(C)C)n3)cc2)c1,Non-Toxic,,,,
59.8,33.9,41.7,86,COc1cccc(-c2ccc([C@H](C)Nc3cncc(N4C(=O)OC[C@@H]4C(C)C)n3)cc2)c1,Non-Toxic,,,,
70.5,38.7,54.8,74.9,Cc1ccc(-c2ccc([C@H](C)Nc3cncc(N4C(=O)OC[C@@H]4C(C)C)n3)cc2)cc1,Non-Toxic,,,,
28,30.7,27.4,39.9,CC(C)[C@H]1COC(=O)N1c1cncc(N[C@@H](C)c2ccc(-c3ccc(C(F)(F)F)cc3)cc2)n1,Non-Toxic,Toxic,,,
,,,,CNCCCN1c2ccccc2CCc2ccccc21 [DESIPRAMINE],,,8.82,,
33.9,24.7,29.7,,CC(C)[C@H]1COC(=O)N1c1ccnc(N[C@@H](C)c2ccc(-c3ccccn3)cc2)n1,Non-Toxic,,,,

SMILES,residual activity [2] [%],residual activity [3] [%],residual activity [4] [%],residual activity [5] [%],Activity (HEK-293T [1]),Activity (HEK-293T [6]),"Papp at 18 h, 25 ug/ml [7] [×10⁻⁶ cm/s]","viability at 72 h, 10 µM [8] [%]","viability at 72 h, 50 µM [9] [%]"
COc1ccccc1-c1ccc([C@H](C)Nc2cncc(N3C(=O)OC[C@@H]3C(C)C)n2)cc1,31.9,24.6,28.2,40.6,Non-Toxic,,6.65,89.8,74.5
